Measurements published in PubChem BioAssay AID504382 (The Scripps Research Institute Molecular Screening Center, 2011).
In all, about 2,500 compounds went through this assay and about 460 (18%) were called active. A selection follows. A number with no mark means an inactive call.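 Rule for the calls: active = mean activation above a cutoff of low control average plus 3 SD from the earlier screen (cut at about 12% in these data); inactive = the rest.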

Assay: IANBD-channel fluorescence artefacts in buffer – biochemical, artefact control for cardiac RTF calcium sensitizer project, confirmation (AID 504382)
Details: IANBD fluorescence interference counterscreen, EC20 Ca2+, at 7.2 µM, active compounds read high, scaled: EC20 calcium 0, EC100 calcium 100
In short: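 Doses – one dose of 7.2 µM, 0.7% DMSO · Buffer or medium – MOPS/KCl/MgCl2/EGTA/NTA/DTT buffer, pH 7.2 · Probe or stimulus – Ca2+ fixed at EC20, 0.472 mM · Measured by – fluorescence intensity, excitation 480 nm, emission 540 nm · Read-out – fluorescence interference versus control range · Timing – 15 min compound exposure at 25 °C · Replication – triplicate wells per compound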
For O=C(Cn1c(=O)oc2cc(S(=O)(=O)N3CCCC3)ccc21)N1CCc2ccccc2C1, the fluorescence artifact activation was 0.09%. With O/C=c1\ccc2cccc3nc(C(F)(F)F)nc1c23 the fluorescence artifact activation was 1630% (active). COc1cccc(OC)c1C(=O)NNC(=O)c1ccccc1-n1cccc1 showed a fluorescence artifact activation of -0.01%. Work on NC(=O)NC(=O)COC(=O)c1cccc(NS(=O)(=O)/C=C/c2ccccc2)c1 yielded a fluorescence artifact activation of 6.11%. For CC(C)(C)C(=O)/C=c1\s/c(=C\c2ccc(-c3ccc([N+](=O)[O-])cc3)o2)c(=O)n1CC(=O)NC(N)=O, the fluorescence artifact activation was 7.12%. Compound COc1ccc(CNCc2cccc(Cl)c2)cc1 has a fluorescence artifact activation of 0.14%. For CCN1CCN(Cc2c(O)ccc3c2O/C(=C\C=C\c2ccccc2)C3=O)CC1, the fluorescence artifact activation was 20.6% (active). With CCCN(CCC)C(=O)C1c2ccccc2Oc2ccccc21 the fluorescence artifact activation was 3.9%. Compound COc1ccc(-c2onc3ccc(C(C)=O)cc23)cc1 has a fluorescence artifact activation of 5.91%. With CCN1/C(=C/c2ccc3cc(C)cc(C)c3[n+]2CC)Sc2cc(C)ccc21 the fluorescence artifact activation was 0.44%. Work on O=C(NCCc1ccccc1)c1ccc(Cl)nc1 yielded a fluorescence artifact activation of 5.54%. For CCC(=O)N/C(=N/c1nc(C)cc(C)n1)Nc1ccccc1, the fluorescence artifact activation was 0.29%. In the case of CC1=CC(=C(C#N)C#N)C=C(C)N1Cc1ccc(Cl)cc1, the fluorescence artifact activation is reported as 10.8%. Work on COC1=C/C(=C/c2c(N)n3c(nc2=O)sc2cc(S(C)(=O)=O)ccc23)C=CC1=O yielded a fluorescence artifact activation of 0.11%. Compound CCc1ccc(/C=C2\Oc3c(ccc(O)c3CN3CCN(C)CC3)C2=O)cc1 has a fluorescence artifact activation of -0.01%. CC(=O)c1cc2c(cc1N/C(=N/S(=O)(=O)c1ccc(Br)cc1)c1ccccc1)OCO2 showed a fluorescence artifact activation of 0.13%. Nc1ccc2c3c(cccc13)-c1ccccc1-2 showed a fluorescence artifact activation of 0.02%. In the case of S=C1NC2=C(CCC/C2=C\c2ccccc2)C(c2ccccc2)N1 (stereo not given), the fluorescence artifact activation is reported as 0.06%. Cc1cc(NC(=O)COC(=O)C(Cc2ccccc2)NC(=O)c2ccco2)no1 (stereo not given) showed a fluorescence artifact activation of 9.69%. In the case of O=C(O)CCCN1C(=O)/C(=C/c2cn(-c3ccccc3)nc2-c2cccs2)SC1=S, the fluorescence artifact activation is reported as 54.1% (active). With CC(C)c1ccc(NS(=O)(=O)c2cccc3cccnc23)cc1 the fluorescence artifact activation was 168% (active). With O=C(c1cccc(F)c1)N1CCN(C(=O)c2cc(-c3ccc(Cl)cc3Cl)on2)CC1 the fluorescence artifact activation was 0.33%. In the case of O=C(NCc1csc2ccccc12)Nc1cc(Cl)cc(Cl)c1, the fluorescence artifact activation is reported as 0.06%. With COCCn1c(-c2ccc(C)cc2)nc2oc3cc(OC)ccc3c(=O)c2c1=O the fluorescence artifact activation was 0.27%. In the case of NC(=O)C1CCN(C(=O)c2ccc(-c3ccccc3)cc2)CC1, the fluorescence artifact activation is reported as 4.63%. In the case of COc1ccccc1-[n+]1c(C)cc(/C=C2\Sc3ccccc3N2C)cc1C, the fluorescence artifact activation is reported as 0.15%. With O=c1[nH]c2ccccc2nc1/C=C(\O)c1cccs1 the fluorescence artifact activation was 1.76%. Compound COc1ccc(CN2CNc3c(c(=O)n(C)c(=O)n3C)C2)cc1 has a fluorescence artifact activation of 6.35%. Work on COc1ccc(C2NN=C(c3c[nH]c4ccccc34)C2O)cc1 (stereo not given) yielded a fluorescence artifact activation of 8.63%. For COc1ccc(Cl)cc1NC(=O)CN(C)C(=O)c1ccc(N2CCCCCC2)c([N+](=O)[O-])c1, the fluorescence artifact activation was 21.3% (active). O=C(CN1C(=O)c2ccccc2C1=O)NCc1ccc(N2CCOCC2)cc1 gave a fluorescence artifact activation of 1.1%. In the case of CCC(=O)N(C)CCc1cc2c(c(OC)c1/C=N/NC(=O)c1ccc(Br)cc1)OCO2, the fluorescence artifact activation is reported as 0.24%. For COc1ccc(C2=NN(C(=O)CSc3ncccn3)C(c3ccc(C)cc3)C2)cc1 (stereo not given), the fluorescence artifact activation was 202% (active). Compound Cc1cc(NS(C)(=O)=O)c(=O)n(Cc2cccc(F)c2)c1 has a fluorescence artifact activation of 0.35%. In the case of Cc1nc(-n2[nH]c3c(c2=O)CCCC3)[nH]c(=O)c1Cc1ccccc1, the fluorescence artifact activation is reported as 7.51%. Cc1ccc(NC(=S)Nc2ccc3nc(-c4ccccn4)c(-c4ccccn4)nc3c2)cc1C showed a fluorescence artifact activation of 0%. Compound CC(OC(=O)/C(C#N)=C/c1ccc(N(C)C)cc1)C(=O)N(C)Cc1ccccc1 (stereo not given) has a fluorescence artifact activation of 4.84%. For CN(C)c1ccc(/C=C2\SC(=O)N(CC(O)Cn3c4ccccc4c4ccccc43)C2=O)cc1 (stereo not given), the fluorescence artifact activation was 5.59%. With O=C(/C=C/c1cn(CC(O)CN2CCCCC2)c2ccccc12)c1cccs1 (stereo not given) the fluorescence artifact activation was 14.5% (active). For O=C(Nc1ccc(Cl)cn1)C1COc2ccccc2O1 (stereo not given), the fluorescence artifact activation was 14.7% (active). In the case of O=C(CSc1nncc2ccccc12)Nc1ccc(F)cc1, the fluorescence artifact activation is reported as 51.6% (active). Compound Cc1ccc(CNC(=O)CCS(=O)(=O)c2cc3c(cc2C)NC(=O)CO3)cc1 has a fluorescence artifact activation of 0.29%. For COc1cc(Cl)c(S(=O)(=O)NCc2ccccn2)cc1Cl, the fluorescence artifact activation was -0.05%. O=C(Nc1ccc(F)cc1)OCCN1CCN(Cc2ccccc2)CCC1=O showed a fluorescence artifact activation of -0.08%. With Cc1cc(NC(=O)/C(C#N)=C\c2ccc(-c3ccc(SC(F)F)cc3)o2)n(-c2ccccc2)n1 the fluorescence artifact activation was 136% (active). For Cc1cc(-n2c(=O)c(C#N)cc3c(=O)n4ccccc4nc32)no1, the fluorescence artifact activation was 0.34%. With O=C(O)c1cccc([N+](=O)[O-])c1C(=O)Nc1cccc2ccccc12 the fluorescence artifact activation was 1.51%. In the case of O=C(NCc1ccco1)C1Cc2ccccc2CN1C(=O)c1ccco1 (stereo not given), the fluorescence artifact activation is reported as 1040% (active). For COc1ccc2nc(C)c3cc(C)oc3c2c1, the fluorescence artifact activation was 8.29%. Work on CCNc1nc(SCC(N)=O)nc2sc3c(c12)CCN(C)C3 yielded a fluorescence artifact activation of 0.22%. O=C(c1ccccc1)N1CCN(CC#CC2(O)CCCCC2)CC1 gave a fluorescence artifact activation of -0.05%. In the case of COC(=O)Cn1cc(/C=C/c2cc[n+](C)cc2)c2ccccc21, the fluorescence artifact activation is reported as 1.9%. CC(C)(C)c1ccc(C(=O)NC(=S)Nc2ccc(N3CCOCC3)cc2)cc1 gave a fluorescence artifact activation of 0.09%. With Cc1ccc(C(=O)NN2C(=O)/C(=C/c3cccn3C)SC2=S)cc1 the fluorescence artifact activation was 4.27%. With COc1ccc(/C=C/c2nc3sc4c(c3c(=O)o2)CCC4)cc1 the fluorescence artifact activation was 121% (active). In the case of CCC(C(=O)O)N1C(=O)/C(=C/c2cccn2C)SC1=S (stereo not given), the fluorescence artifact activation is reported as 4.17%. In the case of Cn1c(C(=O)NCCCN2CCCCCC2)cc2c(=O)n(C)c3ccccc3c21, the fluorescence artifact activation is reported as 3.34%. COc1cccc(/C=C/C(=C2\C(=O)N(c3ccccc3)N=C2C)c2ccc(Br)cc2)c1OC showed a fluorescence artifact activation of 0.1%. For CC(C)N1CC=C2C(C#N)=C(N)C(C#N)(C#N)C(c3ccccc3)C2C1 (stereo not given), the fluorescence artifact activation was 0.48%. In the case of CCOC(=O)/C(=N\Nc1ccc(C(C)=O)cc1)c1csc(Nc2ccccc2)n1, the fluorescence artifact activation is reported as -0.08%. Cc1ccc(N=Nc2c(O)[nH]c3ccc(F)cc23)cc1 gave a fluorescence artifact activation of 6.29%. Work on O=C(Cc1ccc(NC(=O)C2CCCN(C(=O)C3CCCCC3)C2)cc1)Nc1cccc(C(=O)N2CCCC2)c1 (stereo not given) yielded a fluorescence artifact activation of 0.41%. CCCn1c(CN2CCN(C(=O)OCC)CC2)nc2cc(NC(=O)CC)ccc21 showed a fluorescence artifact activation of 0.01%. O=C1CCC[C@@H]2Cc3nc4ccc(O)cc4cc3[C@@H]3CCN1[C@H]23 gave a fluorescence artifact activation of 1.03%. Work on O=C(COc1ccccc1F)NC1CC1 yielded a fluorescence artifact activation of 10.7%. For CC/C(=N/Nc1cccc(C)c1)c1cnnc(SC)n1, the fluorescence artifact activation was 3.63%. In the case of COc1cc(OC)cc(C(=O)NCC(=O)OC2CCOC2=O)c1 (stereo not given), the fluorescence artifact activation is reported as 6.1%. Compound Cc1ccc(S(=O)(=O)/N=C2/NC(=O)/C(=C/c3cc([N+](=O)[O-])ccc3O)S2)cc1 has a fluorescence artifact activation of 1.59%. For CCCCOc1[nH]c2nc(-c3ccco3)n(Cc3ccco3)c(=N)c2c1C#N, the fluorescence artifact activation was 0.23%. For C=CCn1cccc(C(=O)Nc2ccc(OC)c(Cl)c2)c1=O, the fluorescence artifact activation was 0.54%. CCN(CC)c1ccc2cc(NC(=O)CCC(=O)O)c(=O)oc2c1 gave a fluorescence artifact activation of 0.3%. For COc1ccc2nc(-c3ccccn3)[nH]c2c1, the fluorescence artifact activation was 20.2% (active). Cc1[nH]c(=O)c(C#N)c(C)c1Cl showed a fluorescence artifact activation of 0.06%. Compound CC1=Nc2ccccc2/C1=C/c1nc(-c2ccc(C)s2)oc1O has a fluorescence artifact activation of 0.4%. C[C@H]1CN([C@@H](C)CO)C(=O)c2cccc(NC(=O)c3nc4ccccc4s3)c2O[C@H]1CN(C)C(=O)Nc1ccc(F)cc1 showed a fluorescence artifact activation of 0.31%. Compound O=C(Cc1ccccc1Cl)Nc1cccnc1 has a fluorescence artifact activation of 1.8%. O=C(COC(=O)C1CCC(=O)N1)Nc1ccc(Oc2ccccc2)cc1 (stereo not given) showed a fluorescence artifact activation of 0.14%. Work on CC(C)C(=O)c1cc2c(cc1NC(=O)c1ccccc1)OCCO2 yielded a fluorescence artifact activation of 0.02%. With Cc1ncn(C23CC4CC(CC(C4)C2)C3)n1 the fluorescence artifact activation was 0%. For COCCOC(=O)/C(=C/c1ccc(OC(=O)c2ccccc2)cc1)C(C)=O, the fluorescence artifact activation was 4.54%. For COCCNC(=O)[C@H]1C[C@@H]1[C@H](NP(=O)(c1ccccc1)c1ccccc1)c1ccccc1, the fluorescence artifact activation was 1400% (active). Compound CCOc1cccc(NC(=O)/C(C#N)=C\c2cn(CC(=O)O)c3ccccc23)c1 has a fluorescence artifact activation of 0.19%. In the case of COc1ncnc2c1NC1=C(S2)C(=NCCC(=O)O)CC(C)(C)C1, the fluorescence artifact activation is reported as 19.4% (active). For CC(C)(C)c1ccc(-c2n[nH]c(=S)n2CC2CCCO2)cc1 (stereo not given), the fluorescence artifact activation was 34.7% (active). With CC(=O)Nc1cc(C(=O)NCc2ccco2)ccc1Sc1ccc(F)cc1 the fluorescence artifact activation was 18.1% (active). In the case of CCOc1ccc(NC(=S)c2ccncc2)cc1, the fluorescence artifact activation is reported as 0.07%. For CC(C)=CCC/C(C)=C/Cc1c(O)ccc(C(=O)/C=C/c2ccc(O)cc2)c1O, the fluorescence artifact activation was 177% (active). Compound CCN1/C(=C/c2ccc3cc(C)ccc3[n+]2CC)Sc2cc(C)ccc21 has a fluorescence artifact activation of 0.41%. In the case of Fc1ccc(CNC(=S)NCc2ccc(F)cc2)cc1, the fluorescence artifact activation is reported as 12.3% (active). With COc1ccc(OC)c(NC(=S)Nc2ccccc2)c1 the fluorescence artifact activation was -0.01%. In the case of O=C(NCC1CCCO1)c1cccc2c1C(=O)c1ccc(N3CCC(Cc4ccccc4)CC3)cc1S2(=O)=O (stereo not given), the fluorescence artifact activation is reported as 0.63%. For Cn1cccc1/C=C1\SC(=S)N(NC(=O)c2ccccc2)C1=O, the fluorescence artifact activation was 18.2% (active). COc1ccccc1C(=O)Nc1nnn(C)n1 showed a fluorescence artifact activation of -0.09%. Compound CCCCC(=O)Nc1ccc(C(=O)Nc2ccc(OC)cc2[N+](=O)[O-])cc1 has a fluorescence artifact activation of 2.86%. With CCOc1cc(/C=C2\NC(=O)NC2=O)cc([N+](=O)[O-])c1O the fluorescence artifact activation was 0.01%.
